The text below walks through data of PMC2771698 (Journal of medicinal chemistry, 2009).

“And” between values parts separate entries of the source, which are not always exact repeats. Equal entries are not always repeated. Where two headings read alike, the source gives them in different places.

For data set [1] the following is noted: cited from earlier work.
Data set [2] has as its system T. cruzi trypomastigotes (Tulahuen strain). The experiment in a line: Efficacy in mice infected with T. cruzi. The format is in vivo. The note with it: days 7–27 post-infection. The gist of the method:
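Female BALB/c mice (7–8 weeks) infected subcutaneously with 1×10^4 Tulahuen trypomastigotes; treatment began day 7 post-infection. Groups of 6 dosed by oral gavage twice daily for 21 days, 100 µL per dose in 20% (w/v) hydroxypropyl β-cyclodextrin; vehicle-only group included. Parasitemia counted in 5 µL tail blood under coverslip, 50 high-power fields, through day 97. Pre-morbid mice euthanized; survivors sacrificed day 100.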

For data set [3] the following is noted: mice and rats; cited from earlier work.
The next data set has as its system T. cruzi. In words: PCR detection of T. cruzi parasitemia in blood of treated mice at day 100. It counts as in vivo. To be noted: for PCR parasite detection after 100 days post infection: days 7–27 post-infection, groups of 6.
In another data set the test system is T. cruzi amastigotes. In words: T. cruzi. It counts as cell-based, Trypanosoma cruzi. The note with it: read-out: EC50 T. cruzi. An outline of the steps:
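β-galactosidase-expressing Tulahuen strain grown as intracellular amastigotes in murine 3T3 fibroblasts, 96-well format, colorimetric read-out. Test compounds HPLC-purified to a single peak, with ≥95% estimated purity by 1H NMR. Each tested in triplicate to derive EC50.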

Data set [4] can be described thus: Single oral dose pharmacokinetics in BALB/c mice. The format is in vivo. To be noted: single dose 50 mg/kg oral gavage; for AUC 0_5hr, Mouse 1, 2, 3 / Tmax, Mouse 1, 2, 3 / Cmax, Mouse 1, 2, 3: Balb/c mice, individual mice, 50 mg/kg; for Cmax, Mouse 1, 2, 3: plasma.
Where [5] appears, read: 20 mg/kg oral gavage twice per day.
Setting [6] is: 50 mg/kg oral gavage twice per day.

On to `c1ccc(-c2ccc(Cn3cncc3CNc3ccc(-c4cncs4)c(-c4ccccc4)c3)cc2)cc1` [Compound 27a], for which the “pharmacokinetic profile in mice” value in data set [1] was “good pharmacokinetic profile”.
With `CC[C@@H]([C@H](C)O)n1ncn(-c2ccc(N3CCN(c4ccc(OC[C@@H]5CO[C@@](Cn6cncn6)(c6ccc(F)cc6F)C5)cc4)CC3)cc2)c1=O` [Posaconazole, posaconazole, reference compound], in data set [2] (setting [5]), the “suppression of parasitemia in blood (microscopy)” value (shortened to “suppression of parasitemia”) is given as “most suppression”. Besides, the terminal phase half-life in data set [3] was 7 to 9 h. Moreover, the “PCR parasite detection after 100 days post infection” value (“PCR parasite detection” for short) in the data set with T. cruzi (setting [5]) is 0 of 6 mice.
For the compound `Nc1cc(-c2ccccc2)ccc1Cn1cncc1CNc1ccc(-c2cncs2)c(-c2ccccc2)c1` [Compound 44e], in the data set on T. cruzi amastigotes (Table 5, general structure V), the half-maximal effective concentration (EC50) was determined as 13 nM.
As for `Cc1ccccc1-c1ccc(Cn2cncc2CNc2ccc(-c3nc4ccccc4s3)c(-c3ccccc3)c2)cc1` [Compound 32f], in the data set with T. cruzi amastigotes (Table 3, general structure III), the EC50 amounted to 180 nM.
For the compound `N#Cc1ccc(NCc2cncn2Cc2ccc(-c3ccccc3)cc2N)cc1-c1ccccc1` [Compound 44b], the EC50 in the data set on T. cruzi amastigotes (Table 5, general structure V) is 2.6 nM.
Consider `Cc1cccc(-c2cc(NCc3cncn3Cc3ccc(-c4ccccc4)cc3)ccc2-c2nc3ccccc3s2)c1C` [Compound 32h], for which, in the data set on T. cruzi amastigotes (Table 3, general structure III), the EC50 came out at 101 nM.
Still for that read-out and setting: to `CCc1ccc(Cn2cncc2CNc2ccc(-c3nc4ccccc4s3)c(-c3ccccc3)c2)cc1` [Compound 32b] belongs 190 nM; to `CC(C)c1ccc(Cn2cncc2CNc2ccc(-c3nc4ccccc4s3)c(-c3ccccc3)c2)cc1` [Compound 32a], 860 nM.
`Cc1ccccc1-c1cccc(NCc2cncn2Cc2ccccc2)c1` [Compound 35g]: in the data set on T. cruzi amastigotes (Table 4, general structure IV), the EC50 was found to be 310 nM.
In the case of `c1ccc(-c2ccc(Cn3cncc3CNc3ccc(-c4nc5ccccc5s4)c(-c4ccccc4)c3)cc2)cc1` [Compound 27d], the “pharmacokinetic profile in mice” value in data set [1] is listed as “good pharmacokinetic profile”.
On to `c1ccc(Cn2cncc2CNc2cccc(-c3cccnc3)c2)cc1` [Compound 35j], for which the half-maximal effective concentration (EC50) in the data set on T. cruzi amastigotes (Table 4, general structure IV) came to 760 nM.
With `Nc1cc(-c2ccccc2)ccc1Cn1cncc1CNc1ccc(-c2nc3ccccc3s2)c(-c2ccccc2)c1` [Compound 44d], the “suppression of parasitemia” value in data set [2] (setting [5]) is “dramatically suppressed”. Further, the “suppression of parasitemia” value in data set [2] (setting [6]) was “most suppression”. Besides, in data set [4], the “AUC 0_5hr, Mouse 1, 2, 3” value was 32400 ng·h/mL and 29000 ng·h/mL; the “Tmax, Mouse 1, 2, 3” value was 2.0 h; the “Cmax, Mouse 1, 2, 3” value was 8600 ng/mL. For the same compound, the “drug loss from plasma out to 5 hr” value in data set [4] (mice) was “significant drug loss was not observed”. Further, the “PCR parasite detection” value in the data set with T. cruzi (setting [5]) is listed as 5 of 6 mice. For the same compound, the “PCR parasite detection” value in the data set on T. cruzi (setting [6]) was 2 of 6 mice. In the data set with T. cruzi (50 mg/kg twice per day, day 100), the “mice with parasitemia suppressed below PCR detectability” value is recorded as 4 of 6.
Consider `Cc1cccc(-c2cccc(NCc3cncn3Cc3ccccc3)c2)c1C` [Compound 35i], for which the EC50 in the data set with T. cruzi amastigotes (Table 4, general structure IV) amounted to 300 nM.
In the case of `Cc1ccccc1-c1cc(NCc2cncn2Cc2ccc(-c3ccccc3)cc2)ccc1-c1nc2ccccc2s1` [Compound 32g], the EC50 in the data set with T. cruzi amastigotes (Table 3, general structure III) worked out at 42 nM.
With `Nc1cc(-c2ccccc2)ccc1Cn1cncc1CNc1ccc(Cl)c(-c2ccccc2)c1` [Compound 44a, (6-Chloro-biphenyl-3-yl)-[3-(3-amino-biphenyl-4-ylmethyl)-3H-imidazol-4-ylmethyl]-amine], the “suppression of parasitemia” value in data set [2] (setting [6]) is “dramatically suppressed”. Further, the EC50 with T. cruzi amastigotes (Table 5, general structure V) was 1.5 nM and 2.1 nM. In addition, in data set [4], the “AUC 0_5hr, Mouse 1, 2, 3” value was 6700 ng·h/mL and 5600 ng·h/mL; the “Tmax, Mouse 1, 2, 3” value is 1.0 h; the “Cmax, Mouse 1, 2, 3” value was 1900 ng/mL. The “PCR parasite detection” value in the data set on T. cruzi (setting [6]) is listed as 6 of 6 mice.
On to `c1ccc(Cn2cncc2CNc2cccc(-c3ccccc3)c2)cc1` [Compound 35e], for which the EC50 in the data set on T. cruzi amastigotes (Table 4, general structure IV) was determined as 400 nM.
Turning to `Fc1ccc(Cn2cncc2CNc2ccc(-c3nc4ccccc4s3)c(-c3ccccc3)c2)c(F)c1` [Compound 32d], in the data set on T. cruzi amastigotes (Table 3, general structure III), the EC50 is 630 nM.

Broadly, the EC50 is the concentration at which the effect is half-maximal.
